The target in assay [1] is Aryl hydrocarbon receptor nuclear translocator (Homo sapiens) (UniProt P27540). Description: Inhibition of hypoxia-induced HIF1beta activation in human T47D cells at 0.3 uM after 4 hrs by Western blotting. It counts as cell-based. The essentials:
(§1)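 T47D cells exposed to compound 30 min, then hypoxia (1% O2/94% N2/5% CO2) 4 h. Nuclear extracts prepared; HIF-1α probed by Western blot with monoclonal antibody, membrane stripped and reprobed for HIF-1β with monoclonal anti-HIF-1β antibody.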
Background: A western blot detects proteins with antibodies after separation by electrophoresis.

Assay [2] has as its system T47D. Put plainly: Inhibition of hypoxia-induced secreted VEGF expression in human T47D cells at 0.3 uM after 16 by ELISA. In kind it is functional, cell-based. The gist of the method:
(§2)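 T47D cells given compound before hypoxia (1% O2, 16 h). Secreted VEGF protein in conditioned media measured by modified human VEGF ELISA and compared with normoxic control level.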

For assay [3], the system named is T47D. Description: Inhibition of hypoxia-induced secreted VEGF expression in human T47D cells at 1 uM after 16 by ELISA. It counts as functional, cell-based. The essentials: as §2
For orientation: An ELISA detects its analyte on a solid surface through an enzyme-linked reagent.

The target in assay [4] is T1, Hypoxia inducible factors; HIF-1-alpha, HIF-2-alpha (Homo sapiens, UniProt Q16665+Q99814). Description: Inhibition of hypoxia-induced HIF1 activation in human T47D cells upto 30 uM after 16 hrs by luciferase reporter gene assay. In kind it is cell-based. The gist of the method:
(§3)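 T47D cells transiently co-transfected with pTK-HRE3-luc and pRL-TK control, preincubated with compounds 30 min at 37 °C, then hypoxia (1% O2/94% N2/5% CO2) 16 h. Firefly luciferase activity normalized to Renilla, expressed as % inhibition versus induced control. Representative experiment, quadruplicate.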
For orientation: In a reporter assay the amount or activity of a reporter protein is the signal.

The target of assay [5] is T1, Hypoxia inducible factors; HIF-1-alpha, HIF-2-alpha. Put plainly: Inhibition of hypoxia-induced HIF1 activation in human T47D cells upto 10 uM by luciferase reporter gene assay. It counts as cell-based. The gist of the method:
as §3

The target in assay [6] is Aryl hydrocarbon receptor nuclear translocator (Homo sapiens) (UniProt P27540). Description: Inhibition of hypoxia-induced HIF1beta activation in human T47D cells at 10 uM after 4 hrs by Western blotting. In kind it is cell-based. The gist of the method: as §1
In assay [7] the target is T1, Hypoxia inducible factors; HIF-1-alpha, HIF-2-alpha. Description: Inhibition of hypoxia-induced HIF1 activation in human HeLa cells by luciferase reporter gene assay. It counts as cell-based.
The nature of assay [8]: Inhibition of luciferase expression in TNT T7 coupled reticulocyte lysate system at 10 uM. In kind it is functional. The essentials:
(§4)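 Cell-free luciferase expression from Luciferase T7 Control DNA using TNT T7 coupled reticulocyte lysate transcription/translation. Compounds present during reaction; luciferase activity expressed as percentage of untreated control.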

Assay [9] concerns T47D. Description: Inhibition of hypoxia-induced VEGF expression in human T47D cells at 10 uM after 16 hrs by ELISA. In kind it is cell-based. The gist of the method: (§5)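 T47D cells given compound for 30 min before hypoxia (1% O2) for 16 h. VEGF protein in cell lysates measured by ELISA, normalized to cellular protein. Representative experiment in triplicate; significance p < 0.05 versus untreated control.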

Assay [10] has as its system T47D. Put plainly: Inhibition of hypoxia-induced secreted VEGF expression in human T47D cells at 10 uM after 16 by ELISA relative to normoxic control. It counts as functional. The essentials:
as §2

The subject of assay [11] is T47D. Description: Inhibition of hypoxia-induced VEGF expression in human T47D cells at 0.3 uM after 16 hrs by ELISA. It counts as cell-based. The essentials:
as §5

The nature of assay [12]: Inhibition of luciferase expression in TNT T7 coupled reticulocyte lysate system at 0.3 uM. In kind it is functional. The gist of the method:
as §4

For assay [13], the system named is T47D. Put plainly: Inhibition of VEGF protein expression in human T47D cells at 0.3 uM. It counts as functional. The gist of the method:
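T47D breast carcinoma cells in DMEM/F12 with 10% FBS, 37 °C. Compound added 30 min before hypoxia (1% O2/94% N2/5% CO2, 16 h). Cell lysate VEGF measured by ELISA and normalised to cellular protein. Secreted VEGF in conditioned medium measured by modified ELISA. Compared with untreated control; one representative experiment in triplicate; significance p < 0.05.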

Assay [14] deals with T47D. Description: Inhibition of hypoxia-induced secreted VEGF expression in human T47D cells at 3 uM after 16 by ELISA relative to normoxic control. In kind it is functional. The essentials: as §2
For assay [15], the target named is T1, Hypoxia inducible factors; HIF-1-alpha, HIF-2-alpha. Put plainly: Inhibition of hypoxia-induced HIF1 activation in human T47D cells after 16 hrs by luciferase reporter gene assay. It counts as cell-based.
The subject of assay [16] is T47D. Put plainly: Inhibition of hypoxia-induced VEGF expression in human T47D cells at 3 uM after 16 hrs by ELISA. In kind it is cell-based. The essentials: as §5
For assay [17], the system named is T47D. Put plainly: Inhibition of hypoxia-induced VEGF expression in human T47D cells at 1 uM after 16 hrs by ELISA. It counts as cell-based. The essentials:
as §5

The source made the active and inactive calls. The rule behind the calls is not given here.

For orientation: IC50 means the concentration needed to halve the response being measured. A higher IC50 goes with weaker potency in that assay. For orientation: inhibition means the change of the read-out against control, counted positive when it falls. Higher therefore signals strong suppression.

Aryl hydrocarbon receptor nuclear translocator (Homo sapiens), sequence (P27540 whole entry): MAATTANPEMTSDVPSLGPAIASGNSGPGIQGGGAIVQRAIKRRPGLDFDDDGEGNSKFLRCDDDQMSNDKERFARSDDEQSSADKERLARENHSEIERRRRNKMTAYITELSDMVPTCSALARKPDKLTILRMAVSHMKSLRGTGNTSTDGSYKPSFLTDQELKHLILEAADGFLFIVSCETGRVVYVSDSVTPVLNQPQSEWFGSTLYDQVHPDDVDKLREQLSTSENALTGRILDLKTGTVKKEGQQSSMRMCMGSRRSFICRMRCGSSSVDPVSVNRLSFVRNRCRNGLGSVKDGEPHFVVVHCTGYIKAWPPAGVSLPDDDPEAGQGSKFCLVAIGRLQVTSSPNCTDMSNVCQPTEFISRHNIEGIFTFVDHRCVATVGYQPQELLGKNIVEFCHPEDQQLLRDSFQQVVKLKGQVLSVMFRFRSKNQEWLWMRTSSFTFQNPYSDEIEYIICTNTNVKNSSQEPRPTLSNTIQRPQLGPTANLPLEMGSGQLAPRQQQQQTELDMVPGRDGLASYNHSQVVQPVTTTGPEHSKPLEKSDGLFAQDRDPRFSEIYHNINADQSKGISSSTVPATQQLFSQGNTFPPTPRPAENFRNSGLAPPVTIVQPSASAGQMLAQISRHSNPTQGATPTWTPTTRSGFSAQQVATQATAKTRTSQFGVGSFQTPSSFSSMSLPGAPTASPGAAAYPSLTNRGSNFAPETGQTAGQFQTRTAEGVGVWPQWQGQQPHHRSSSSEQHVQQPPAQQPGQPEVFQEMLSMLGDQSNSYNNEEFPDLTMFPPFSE

Take `CC[C@H]1CN2CCc3cc(OC)c(OC)cc3[C@@H]2C[C@@H]1C[C@@H]1NCCc2cc(O)c(O)cc21`: the outcome in assay [1], in [2], in [4], in assay [5] and in assay [6] was inactive. In assay [3], the result was Active.
In assay [7], `C[C@@H]1C[C@@H]([C@H](O)CC2CC(=O)NC(=O)C2)C(=O)[C@@H](C)C1` [CYCLOHEXIMIDE] yielded an IC50 of 36 nM. In addition, the result in [1], in [2] and in assay [6] was inactive. Also, the outcome in assay [8] and in assay [9] was Active. Moreover, the inhibition at 10 µM in [10] amounted to 43%.
In turn, `CC[C@H]1CN2CCc3cc(OC)c(OC)cc3[C@@H]2C[C@@H]1C[C@H]1NCCc2cc(OC)c(OC)cc21` [EMETINE] registered an inhibition in assay [11] of 69%. The outcome in assay [12], in assay [1] and in assay [6] was inactive. Also, the outcome in assay [8] and in [2] was Active. Besides, the Activity in [13] was determined as 58.8 pg/mL.
In [14], `CC[C@H]1CN2CCc3cc(OC)c(OC)cc3[C@@H]2C[C@@H]1C[C@@H]1NCCc2cc(O)c(OC)cc21` [ISOCEPHAELINE] displayed an inhibition at 3 µM of 69%. Further, the outcome in assay [1], in [2] and in [6] was inactive. The compound further returned an IC50 in [15] of 1.1 µM. The outcome in assay [16] was Active.
On to `CC[C@H]1CN2CCc3cc(O)c(OC)cc3[C@@H]2C[C@@H]1C[C@@]1(O)NCCc2cc(O)c(OC)cc21` [KLUGINE], for which the result in assay [12], in [1], in assay [2] and in [6] was inactive. Further, the outcome in assay [8] and in assay [3] was Active. Besides, in assay [15], the concentration for half-maximal inhibition (IC50) stood at 0.2 µM. The same compound came in with an inhibition in assay [17] of 56%.

The values above are taken from ChEMBL document CHEMBL1158795 (J Nat Prod, 2005).
